The list is not random: actives were taken first. Their share in the collection is about 1.7%.
IDE cell inh = inhibitors of human insulin-degrading enzyme in cells | actives 0.41% (n = 320,000) | inhibition, % at 5.59 µM | P14735 | HEK cells, FAbetaB cleavage, fluorescence polarization;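 active = percent inhibition above the average of all tested compounds plus 3 SD, set per screening campaign, cut at about 16% in these data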;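 note: IDE supplied by intact live HEK cells; FP after avidin binding of uncleaved biotin substrate so inhibition keeps polarization high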
Tb MetRS inh = blocks T. brucei methionyl-tRNA synthetase activity; actives 0.4% (n = 360,000); AID 624268; purified T. brucei MetRS, ATP depletion, Kinase-Glo luminescence; inhibition, % at 11.9 µM;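 active = inhibition above a per-plate cutoff of the control wells' mean inhibition plus 3 SD, cut at about 5.5% in these data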
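assay system = parasite MetRS enzyme | timing = 15 min preincubation, 2 h reaction, all 25 °C | evaluation = percent inhibition relative to median high and low control wells | medium = HEPES buffer containing pyrophosphatase, BSA, spermine, DTT | compound = single dose, 11.9 µM final nominal, 0.9% final DMSO | detection = Kinase-Glo luminescence, ATP depletion format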
TPT1 inh = inhibitors of Candida albicans tRNA 2'-phosphotransferase TPT1. recombinant caTPT1, FP RNA substrate dephosphorylation. inhibition, % at 5 µM. actives 0.81% (n = 300,000). AID 1962;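 active = inhibition above the mean of all tested compounds plus 3 SD, set per screening campaign, cut at about 24% in these data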
HNF4A DNA FP = change in binding of human HNF4 alpha to DNA; activity change, % at 10 µM; actives 0.3% (n = 360,000); HNF4a-FITC DNA binding, fluorescence polarization, 1 h; P41235; AID 1224865; in the data active = activity change above about 30%, passing the limit was not always enough
CSN deneddyl inh = blocks human CSN-mediated cullin deneddylation. Purified CSN, SCF-Nedd8-OG deneddylation, fluorescence polarization. inhibition, % at 12.5 µM. actives 0.38% (n = 360,000). AID 651999;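 active = pattern-corrected inhibition above about 35%, with an unprinted fluorescence ratio check between 0.5 and 1.5, limit read from the data, passing the limit was not always enough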
Target sequence (Q92905 whole entry, looked up, one chain of several): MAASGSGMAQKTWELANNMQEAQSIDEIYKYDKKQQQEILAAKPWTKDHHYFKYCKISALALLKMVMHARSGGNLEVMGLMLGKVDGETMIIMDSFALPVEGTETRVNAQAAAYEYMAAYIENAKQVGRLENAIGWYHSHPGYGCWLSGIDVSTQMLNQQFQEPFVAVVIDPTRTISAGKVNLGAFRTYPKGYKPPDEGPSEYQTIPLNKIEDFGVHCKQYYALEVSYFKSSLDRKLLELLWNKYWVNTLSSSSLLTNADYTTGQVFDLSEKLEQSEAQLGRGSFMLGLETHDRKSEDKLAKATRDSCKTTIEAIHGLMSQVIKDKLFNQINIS
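assay system = purified human Csn5 enzyme expressed in HEK293T cells | amount = 0.24 nM enzyme | buffer or medium = Tris/NaCl/DTT buffer, pH 7.5 | reagent = 10 nM SCFSkp2-Nedd8OG | compound = one concentration, 12.5 µM, 0.25% DMSO | times = 90 min reaction at room temperature | signal = FP | read-out basis = % inhibition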
IDE cell activ = boosts human insulin-degrading enzyme activity in HEK cells; P14735; FAbeta-B cleavage, fluorescence polarization; 0% vehicle, 100% cell-free pure enzyme wells; activation, % at 5.96 µM; actives 0.073% (n = 340,000);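 active = activation above the mean of all tested compounds plus 3 SD, set per screening campaign, cut at about 17% in these data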
TPT1 inh confirm = TPT1 (C. albicans) inhibition, confirmation; shares compounds with TPT1 inh; recombinant caTPT1, fluorescence polarization, RNase T1 coupled; inhibition, % at 5 µM; actives 74% (n = 2,400); AID 2149;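 active = inhibition above the primary screen limit, the mean inhibition of all tested compounds plus 3 SD, cut at about 25% in these data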
RNase T1 inh = counter-screen for TPT1 inhibitors: inhibitors of Aspergillus oryzae RNase T1. shares compounds with TPT1 inh. RNase T1 cleavage, fluorescence polarization, 1536-well. inhibition, % at 5 µM. actives 83% (n = 2,400);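 active = inhibition above the solvent-only control well mean plus 3 SD, limit set per screening run, cut at about 23% in these data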;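 note: inhibitors block cleavage so intact labeled substrate keeps polarization high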
Target sequence (P00651 whole entry, looked up): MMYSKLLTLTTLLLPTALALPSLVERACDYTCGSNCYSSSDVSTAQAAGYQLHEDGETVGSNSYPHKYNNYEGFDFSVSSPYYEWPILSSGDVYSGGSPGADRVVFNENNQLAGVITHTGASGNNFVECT
A number is an active result; . = inactive; / = no result given.

SMILES	IDE cell inh	Tb MetRS inh	TPT1 inh	HNF4A DNA FP	CSN deneddyl inh	IDE cell activ	TPT1 inh confirm	RNase T1 inh
O=C(NCc1cccnc1)c1ccc(Cl)c(S(=O)(=O)Nc2ccccc2C(=O)NCc2cccnc2)c1	.	.	.	.	.	.	/	/
COc1ccccc1/C=C1\SC(=S)N(C(C(=O)O)c2ccccc2)C1=O (stereo not given)	.	.	.	.	.	.	/	/
Cc1ccc(C)n1-c1cccc(C(=O)Nc2ccccc2)c1	.	.	38	.	.	.	40	50
Cc1cc(SCC(=O)NCC2CCCO2)nc2ccccc12 (stereo not given)	.	.	29.9	.	.	.	55.2	67.4
CCCCCC(O)CCC(=O)NNC1=CC(=O)CC(C)(C)C1 (stereo not given)	.	.	69	.	.	.	.	.
CCN(CC)CCC=C(c1cccs1)c1cccs1	/	.	/	.	.	.	/	/
COc1ccc(-n2c(SCC(C)=O)nc3sc(C)c(C)c3c2=O)cc1	.	.	.	.	.	.	/	/
Cn1c(SCC(=O)NCC2CCCO2)nnc1-c1cccc(NC(=O)c2ccccc2F)c1 (stereo not given)	.	.	31.3	.	.	.	.	.
COc1ccc(CC(=O)OCC(=O)NC2CCCCC2)cc1OC	.	.	/	.	.	.	/	/
COC(=O)c1ccc(C2c3[nH]c4ccccc4c3C[C@H]3C(=O)N(C)CC(=O)N23)cc1 (stereo not given in full)	.	.	.	.	.	.	/	/
CC(=O)NC(=S)c1c(N)n(Cc2ccccc2)c(=O)n(C)c1=O	.	/	38	/	/	/	32	43
COc1ccc(CCNC(=O)COC(=O)c2ccc(F)c(S(=O)(=O)N3CCOCC3)c2)cc1	.	.	/	.	.	.	/	/
NC(=O)c1cc[n+](CC2=C(C(=O)O)N3C(=O)[C@@H](NC(=O)C(c4ccccc4)S(=O)(=O)[O-])[C@H]3SC2)cc1 (stereo not given in full)	.	.	41	.	.	.	39	.
COc1cc(OC)c(OC)cc1/C=C/c1cc(C(F)(F)F)[nH]c(=O)n1	.	.	73	.	.	.	72	81
COc1ccc(N/C=C2\CCc3ccccc3C2=O)cc1	.	.	51	.	.	.	59	71
O=C(Nc1ccc(S(=O)(=O)Nc2nccs2)cc1)c1cnc(Cl)c(Cl)c1	.	.	33	.	.	.	31	48
N=C1/C(=C\c2ccc(SCc3ccccc3)o2)C(=O)N=C2SC(CC(=O)N3CCOCC3)=NN12	.	.	27	.	.	.	28	39
CC(C)(C)C(c1nc2ccccc2[nH]1)n1c(-c2ccsc2)nc2ccccc21 (stereo not given)	/	.	/	.	.	/	/	/
COc1ccc(CCNc2nc(-c3ccc(F)cc3)c(CC(=O)O)s2)cc1OC	.	.	98.1	.	.	.	.	23.4
Cc1ccc(NC(=O)c2noc3c2CCCCC3)cc1	.	.	.	.	.	.	/	/
Cc1cc(N)ccc1NC(=O)CN1CCCC1	.	.	.	.	.	.	/	/
CCOCCCNCC(=O)Nc1ccc(OC(F)(F)F)cc1	.	.	.	.	.	.	/	/
Cc1ccc(CNc2ccc3c(c2)OCO3)c(C)c1	.	/	26	/	/	/	.	35
CCOC(=O)c1sc2nc3c(SCCC#N)cc(C(=O)c4cc(F)ccc4O)cn3c(=O)c2c1C	.	.	48	.	.	.	27	31
COc1ccccc1OCC(=O)NNC(=O)Nc1ccc(Cl)cc1	.	.	.	.	.	.	/	/
SMILES	IDE cell inh	Tb MetRS inh	TPT1 inh	HNF4A DNA FP	CSN deneddyl inh	IDE cell activ	TPT1 inh confirm	RNase T1 inh
C=CCc1cccc(/C=N/n2cnnc2)c1O	.	.	.	.	.	.	/	/
Cc1ccccc1-n1c(SCC(=O)NC(N)=O)nc2sc(-c3ccccc3)cc2c1=O	.	.	31	.	.	.	.	.
CCCCCc1nnc(NC(=O)Cn2cnc3ccccc3c2=O)s1	.	.	.	.	.	.	/	/
N#Cc1c(C(F)(F)F)cc(-c2ccccc2)nc1SCc1nc(N)nc(N2CCOCC2)n1	.	.	46	.	60	.	56	60
CCn1c(O)c(C=Nc2ccccc2)sc1=S	.	/	25	/	/	/	.	28
O=C(NCCc1ccc(Cl)cc1)c1cc(S(=O)(=O)N2CCCCC2)c[nH]1	.	.	.	.	.	.	/	/
CCN(CC)CCNC(=O)c1c(O)c2c([nH]c1=O)CCCC2	.	.	.	.	.	.	/	/
CCOC(=O)/C(=C\Nc1ccccc1C(F)(F)F)Sc1ncc(C(F)(F)F)cc1Cl	.	.	.	.	.	.	/	/
CCOc1ccc(-c2nc(C#N)c(N3CCN(C)CC3)o2)cc1	.	.	76	.	.	.	.	.
CN(C)S(=O)(=O)c1cccc(C(=O)Nc2ccc(Cl)cn2)c1	.	.	27	.	.	.	.	.
N#Cc1ccccc1Cn1cc(/C=N/Nc2ccc([N+](=O)[O-])cn2)c2ccccc21	.	.	37	.	.	.	82	89
CC(=O)Nc1ccnc(-c2cccnc2)n1	.	.	.	.	.	.	/	/
N#Cc1c(Sc2ncc(C(F)(F)F)cc2Cl)nsc1C/C=N\OCc1ccccc1Br	.	.	54.7	.	.	.	35.1	37.2
O=C1N/C(=C/c2ccc(N3CCOCC3)o2)C(=O)N1c1ccccc1	.	.	70.0	.	.	.	149.5	148.4
COc1ccccc1OC(=O)Nc1ccc(Cl)cc1	.	.	41	.	.	.	.	.
Cc1ccc(OCCCC(=O)Nc2nc3ccccc3[nH]2)cc1	.	.	.	.	.	.	/	/
Cc1cc(C)cc(NCCC#N)c1	.	.	.	.	.	.	/	/
O=C(OC(C(=O)NCc1ccco1)c1ccc(Cl)cc1)c1cccs1 (stereo not given)	.	.	.	.	.	.	/	/
Cc1cccc(N=C2NC(=O)/C(=C\c3cccs3)S2)c1	.	.	.	.	.	.	/	/
Cc1cccc(C(=O)N2CCNC(=O)C2CC(=O)Nc2cccc(Cl)c2)c1 (stereo not given)	.	.	24	.	.	.	.	.
COc1ccc(CCN2C(=O)CC(N3CCN(S(=O)(=O)c4ccccc4)CC3)C2=O)cc1OC (stereo not given)	.	.	.	.	.	.	/	/
Cc1ccc(C)c(Cn2c3ccccc3c3cnn(CC(=O)NCCCN4CCOCC4)c(=O)c32)c1	.	.	.	.	.	.	/	/
CCN(CC)c1ccc(/C=N/N2C(=O)c3ccccc3C2=O)c(O)c1	.	.	45	.	.	.	.	.
CCOC(=O)c1nn(-c2ccc(Cl)cc2Cl)c(=N)c(C#N)c1C	.	/	95	/	/	/	81	87

High-throughput results: PubChem BioAssay, several laboratories
